We go through three molecules from ChEMBL document CHEMBL3774372, “Design, physico-chemical properties and biological evaluation of some new N-[(phenoxy)alkyl]- and N-{2-[2-(phenoxy)ethoxy]ethyl}aminoalkanols as anticonvulsant agents” (Bioorg Med Chem, 2016).

Structures are written as SMILES. Active and inactive are the calls of the source. The calls are words filed in the database; no cut-off is given here. A value given as a limit tells only on which side of the number the result lay.

The nature of data set [1]: AUC (0 to infinity) in CD1 mouse brain at 12.92 mg/kg, ip measured up to 240 mins by LC/ESI-MS/MS analysis. Format: ADME, organism-based. Further details: dose 12.92 mg/kg, route intraperitoneal, time infinity.
Data set [2] concerns Mus musculus. Description: Neurotoxicity in mouse at 30 mg/kg, ip after 0.5 hrs by rotarod test. Format: toxicity, organism-based. To be noted: in vivo. The procedure, abridged: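 Mice were dosed ip with compound suspended in 0.5% methylcellulose. Rotarod: a 1 in. knurled rod turning at 6 rpm. Neurotoxicity was scored as failure to stay on the rod for at least 1 min in each of three trials. Results are given as the number of animals affected out of the number tested.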

Data set [3] in a line: Ratio of drug level in brain to plasma in CD1 mouse at 12.92 mg/kg, ip administered as single dose measured after 5 mins by LC/ESI-MS/MS analysis. Format: ADME, organism-based. To be noted: brain and plasma, read-out: BPR.
Data set [4] deals with Vibrio harveyi. Description: Antimutagenic activity against Vibrio harveyi BB7X assessed as inhibition of NQNO-induced mutagenicity after 48 hrs. Type of data set: functional. The procedure, abridged:
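V. harveyi cultures grown exponentially to A600 0.1 at 30 °C, exposed to test compound for 15 min, then to NQNO, and grown on to A600 0.3–0.4. 5 × 10⁶ cells plated on BOSS agar with neomycin (100, final). Neomycin-resistant colonies counted after 48 h at 30 °C. Result given as % inhibition of NQNO mutagenicity; three independent repeats.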

Data set [5] deals with Mus musculus. Description: AUMC (0 to infinity) in CD1 mouse plasma at 12.92 mg/kg, ip measured up to 240 mins by LC/ESI-MS/MS analysis. To be noted: in vivo, 4 h. Format: ADME, organism-based.
Data set [6] in a line: Cmax in CD1 mouse brain at 12.92 mg/kg, ip measured up to 240 mins by LC/ESI-MS/MS analysis. Type of data set: ADME, organism-based. Further details: dose 12.92 mg/kg, route intraperitoneal.
A short description of data set [7]: Ratio of drug level in brain to plasma in CD1 mouse at 12.92 mg/kg, ig administered as single dose measured after 120 mins by LC/ESI-MS/MS analysis. Format: ADME, organism-based. To be noted: brain and plasma, po, read-out: BPR.
Data set [8] deals with Mus musculus. Nature of the data set: Anticonvulsant activity in ip dosed mouse assessed as protection against maximal electric shock-induced seizures measured after […]. Format: functional.
The nature of data set [9]: Retention time of the compound in mouse liver microsomes at 20 uM preincubated for 15 mins followed by addition of NADPH-regenerating system measured after 5 to 90 mins by […] analysis. Type of data set: ADME. The procedure, abridged:
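Mouse liver microsomes (0.4 mg/mL) with test compound (20 µM) in 100 mM potassium phosphate, pH 7.4, were preincubated 15 min at 37 °C. An NADPH-regenerating system was then added and incubation ran 5–90 min at 37 °C. Levallorphan (20 µM) served as internal standard, and reactions were quenched with perchloric acid. The supernatant was analysed by UPLC/MS. Duplicate incubations.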

A short description of another data set: in vitro. The settings on record: mouse, liver microsomes.
Data set [10] has as its system Mus musculus. Nature of the data set: Cmax in CD1 mouse plasma at 12.92 mg/kg, ig measured up to 240 mins by LC/ESI-MS/MS analysis. Format: ADME, organism-based. Set-up: dose 12.92 mg/kg, route […]. The settings on record: in vivo, po, 4 h.
Data set [11] in a line: AUC (0 to infinity) in CD1 mouse brain at 1 mg/kg, iv measured up to 240 mins by LC/ESI-MS/MS analysis. Type of data set: ADME, organism-based. Set-up: dose 1 mg/kg, route intravenous, time infinity.
For data set [12], the system named is Mus musculus. Description: Anticonvulsant activity in ip dosed mouse assessed as protection against subcutaneous pentylenetetrazol-induced seizures measured after […]. Type of data set: functional.
Data set [13] has as its system Vibrio harveyi. Nature of the data set: Mutagenicity in Vibrio harveyi BB7XM assessed as number of colonies after 48 hrs (reference value: 14 no_unit). Format: ADME, organism-based. The settings on record: in vivo. The procedure, abridged:
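Vibrio harveyi mutagenicity test: test compound was added to exponentially growing cultures (A600 = 0.1, 30 °C) and grown to OD600 0.3–0.4. Then 5 × 10^6 cells were plated on BOSS agar with neomycin (final 100 µg/mL) and incubated 48 h at 30 °C. Neomycin-resistant colonies were counted. Triplicate; controls were water, DMSO and NQNO 40 ng/mL.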

The nature of data set [14]: Ratio of drug level in brain to plasma in CD1 mouse at 12.92 mg/kg, ig administered as single dose measured after 30 mins by LC/ESI-MS/MS analysis. Format: ADME, organism-based. To be noted: brain and plasma, po, read-out: BPR.
Data set [15] in a line: Tmax in CD1 mouse brain at 12.92 mg/kg, ig measured up to 240 mins by LC/ESI-MS/MS analysis. Format: ADME, organism-based. To be noted: po.
Data set [16] is described as follows: Tmax in CD1 mouse brain at 1 mg/kg, iv measured up to 240 mins by LC/ESI-MS/MS analysis. Type of data set: ADME, organism-based.
Data set [17] in a line: MRT in CD1 mouse plasma at 12.92 mg/kg, ip measured up to 240 mins by LC/ESI-MS/MS analysis. Format: ADME, organism-based.
Data set [18] relates to Mus musculus. Nature of the data set: Anticonvulsant activity in mouse assessed as protection against 6 Hz psychomotor seizure at 20 mg/kg, ip after […]. Format: functional, organism-based.
For data set [19], the system named is Rattus norvegicus. Description: Anticonvulsant activity in rat assessed as protection against maximal electric shock-induced seizures at 30 mg/kg, ip measured after […]. Type of data set: functional, organism-based.
In data set [20] the test system is Mus musculus. Nature of the data set: Anticonvulsant activity in mouse assessed as protection against 6 Hz psychomotor seizure at 20 mg/kg, ip after 4 hrs. Type of data set: functional, organism-based. The method in brief:
(§1)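 Suspension in 0.5% methylcellulose given ip to mice; corneal stimulation with 0.2 ms monopolar rectangular pulses at 6 Hz for 3 s from a constant current device, mice restrained then released to observation cage. Protected if normal exploratory behaviour resumed within 10 s of stimulation. Scored as protected/tested, 4 mice per group.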

Data set [21] relates to Mus musculus. Description: Anticonvulsant activity in mouse assessed as protection against 6 Hz psychomotor seizure at 20 mg/kg, ip after 1 hr. Format: functional, organism-based. The method in brief:
as §1

Data set [22] has as its system Rattus norvegicus. Nature of the data set: Anticonvulsant activity in rat assessed as protection against maximal electric shock-induced seizures at 30 mg/kg, po measured after […]. Format: functional, organism-based.
The target in data set [23] is Adenosine receptor A1 (Homo sapiens) (UniProt P30542). Nature of the data set: Displacement of [3H]DPCPX from human recombinant adenosine A1 receptor expressed in CHO cells at 10^-5 M. Format: cell-based. The procedure, abridged:
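Radioligand binding screen run at a single test concentration of 10^-5 M. Each target used its stated receptor source (human recombinant CHO or HEK-293 cells, endogenous cell lines, or rat tissue membranes) with the listed radioligand.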

For data set [24], the system named is Rattus norvegicus. Description: Anticonvulsant activity in rat assessed as protection against maximal electric shock-induced seizures at 30 mg/kg, ip measured after 2 hrs. Format: functional, organism-based. The method in brief: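 Rats dosed ip or orally as 0.5% methylcellulose suspension; maximal electroshock at listed time. Protection = abolition of hindlimb tonic extension; 4 rats per group, scored protected/tested.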

Data set [25] deals with Rattus norvegicus. Description: Anticonvulsant activity in pilocarpine-induced status epilepticus Sprague-Dawley rat model at 30 mg/kg, ip after […] during post stage 3 seizure. Format: functional, organism-based.
Data set [26] relates to Mus musculus. Description: Anticonvulsant activity in mouse assessed as protection against 6 Hz psychomotor seizure at 50 mg/kg, ip after 2 hrs. Type of data set: functional, organism-based. The method in brief: as §1
Data set [27] concerns Rattus norvegicus. Nature of the data set: Anticonvulsant activity in pilocarpine-induced status epilepticus Sprague-Dawley rat model at 100 mg/kg, ip after 1 hr during post stage 3 seizure. Format: functional, organism-based. The method in brief: (§2)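 Rats given pilocarpine 50 mg/kg ip and observed to first convulsive seizure (Racine stage 3–5, time zero); test drug then given ip in 0.5% methylcellulose. Efficacy = halting further stage 3–5 convulsive seizures; scored protected/tested, time after first stage 3 seizure.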

For data set [28], the system named is Rattus norvegicus. Description: Anticonvulsant activity in pilocarpine-induced status epilepticus Sprague-Dawley rat model at 100 mg/kg, ip after 4 hrs during post stage 3 seizure. Type of data set: functional, organism-based. The method in brief: as §2

Chain of Adenosine receptor A1 (Homo sapiens) (P30542 whole entry): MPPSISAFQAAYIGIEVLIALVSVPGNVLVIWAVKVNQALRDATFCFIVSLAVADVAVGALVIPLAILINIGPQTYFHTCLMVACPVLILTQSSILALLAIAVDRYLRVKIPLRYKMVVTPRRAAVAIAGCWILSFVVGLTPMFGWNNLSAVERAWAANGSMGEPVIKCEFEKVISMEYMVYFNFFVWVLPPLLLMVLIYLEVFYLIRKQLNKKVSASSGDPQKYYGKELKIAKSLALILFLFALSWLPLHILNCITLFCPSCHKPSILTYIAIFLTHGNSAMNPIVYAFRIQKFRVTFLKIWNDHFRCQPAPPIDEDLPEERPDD

As for `Cc1cccc(C)c1OCCOCCN[C@H](C)CO.Cl`, the AUC(0-inf) is 2160 ng·h/mL in [1] and 5150 ng·h/mL in data set [11]. The values for the Activity result with Mus musculus [2] and in the data set on Vibrio harveyi [13] were “Non-toxic” and 18, respectively. For the same molecule, in data set [3], the Kp at 5 min was found to be 1.13. For the same molecule, the “inhibition (INH)” value in the data set with Vibrio harveyi [4] was found to be 7%. In addition, the AUMC in the data set with Mus musculus [5] is 1280 ng·h²/mL. Besides, the values for the Cmax (in [6]; in the data set on Mus musculus [10]) were 2360 ng/mL and 950 ng/mL, respectively. Also, the Kp at 2 h in [7] turned out to be 3.18. The ED50 in the data set with Mus musculus [8] is 12.9 mg/kg; with Mus musculus [12], more than 45 mg/kg. The same molecule showed a Retention_time in [9] of 3.81 min. For the same molecule, in the data set “in vitro”, the microsomal CLint at 20 µM was found to be 47 µL/min/mg. In addition, the Kp at 0.5 h in [14] is 2.12. In addition, the Tmax in data set [15] and in data set [16] was 5 min in each case. In [17], the MRT is 85.2 min.
`Cc1cccc(C)c1OCCOCCN[C@@H](C)CO`: the result in the data set on Mus musculus [18], with Mus musculus [20], in the data set on Mus musculus [21], in the data set on Rattus norvegicus [22] and in the data set with Rattus norvegicus [24] was inactive. In the data set on Rattus norvegicus [19], the result was Active. Moreover, the inhibition in data set [23] is -6.9%.
As to `Cc1cccc(C)c1OCCOCCN[C@H](C)CO`, the result with Rattus norvegicus [25], in the data set with Mus musculus [26], with Rattus norvegicus [27] and in the data set on Rattus norvegicus [28] was inactive.
